{"source": "paper PMC4377161", "about": "(Molecular cancer therapeutics, 2014)", "key": {"[1]": {"system": "mutant V600EB-Raf melanoma", "details": "cited from earlier work"}, "MDA-MB-231": {"system": "MDA-MB-231", "assay": "MTS cell viability, MDA-MB-231 breast cancer", "format": "cell-based", "details": "read-out: IC50, Other cancer types, 24 h", "procedure,_shortened": "(§1)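 Cells kept in DMEM with 1% Glutamax and 10% FBS at 37°C, 5% CO2. Seeded at 5×10^3 cells/well in 96-well plates and grown before treatment. Treated with DMSO vehicle or 0.62 to 40 µmol/L test compound for 24, 48 or 72 h. Viability read by MTS. IC50 per cell line derived from three independent experiments by curve fitting.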"}, "MCF-7": {"system": "MCF-7", "assay": "MTS cell viability, MCF-7 breast cancer", "format": "cell-based", "details": "read-out: IC50, Other cancer types, 24 h", "procedure,_shortened": "as §1"}, "A-549": {"system": "A-549", "assay": "MTS cell viability, A-549 lung cancer", "format": "cell-based", "details": "read-out: IC50, Other cancer types, 24 h", "procedure,_shortened": "as §1"}, "LNCap": {"system": "LNCap", "assay": "MTS cell viability, LNCap prostate cancer", "format": "cell-based", "details": "read-out: IC50, Other cancer types, 24 h", "procedure,_shortened": "as §1"}, "PC-3": {"system": "PC-3", "assay": "MTS cell viability, PC-3 prostate cancer", "format": "cell-based", "details": "read-out: IC50, Other cancer types, 24 h", "procedure,_shortened": "as §1"}, "HT-1080": {"system": "HT-1080", "assay": "MTS cell viability, HT-1080 fibrosarcoma", "format": "cell-based", "details": "read-out: IC50, Other cancer types, 24 h", "procedure,_shortened": "as §1"}, "MiA PaCa-2": {"system": "MiA PaCa-2", "assay": "MTS cell viability, MiA PaCa-2 pancreas cancer", "format": "cell-based", "details": "read-out: IC50, Other cancer types, 24 h", "procedure,_shortened": "as §1"}, "HCT-116": {"system": "HCT-116", "assay": "MTS cell viability, HCT-116 colon cancer", "format": "cell-based", "details": "read-out: IC50, Other cancer types, 24 h", "procedure,_shortened": "as §1"}, "HT-29": {"system": "HT-29", "assay": "MTS cell viability, HT-29 colon cancer", "format": "cell-based", "details": "read-out: IC50, Other cancer types, 24 h", "procedure,_shortened": "as §1"}, "SW-480": {"system": "SW-480", "assay": "MTS cell viability, SW-480 colon cancer", "format": "cell-based", "details": "read-out: IC50, Other cancer types, 24 h", "procedure,_shortened": "as §1"}, "melanoma cells": {"system": "melanoma cells", "assay": "MTS cell viability, melanoma cell lines", "format": "cell-based, human", "procedure,_shortened": "(§2)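 Melanoma lines (WM35, SbCl2, WM115, WM278.1, SK-MEL-24, 1205 Lu, UACC 903) and normal cells (FOM103 melanocytes, FF2441 fibroblasts, foreskin keratinocytes) seeded at 5×10^3 cells/well in 96-well plates. Exposed to DMSO vehicle or 0.62–40 µmol/L test compound for 24, 48 or 72 h, then MTS read. IC50 from three independent experiments per line, averaged across each group.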"}, "normal cells": {"system": "normal cells", "assay": "MTS cell viability, normal cells", "format": "cell-based, human", "details": "read-out: average IC50, normal cells; average over normal cells", "procedure,_shortened": "as §2"}, "UACC 903 melanoma cells": {"system": "UACC 903 melanoma cells", "assay": "Natural product library NPL-480 primary screen, MTS", "format": "cell-based, human", "details": "5 µmol/L, 24 hours, UACC 903, MTS", "procedure,_shortened": "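UACC 903 cells plated at 5×10^3 per well in 96-well plates for 24 h. Each library compound, from 10 mM DMSO stocks, added at 5 µmol/L final for 24 h. Viability read by MTS. Screen run three times and averaged.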"}, "[2]": {"system": "UACC 903 and 1205 Lu cells", "assay": "Apo-ONE caspase-3/7 apoptosis assay", "format": "cell-based, human", "details": "longer exposure"}, "[3]": {"system": "UACC 903 and 1205 Lu cells", "assay": "Cell cycle analysis, propidium iodide FACS", "format": "cell-based, human", "details": "24 hours leelamine treatment, propidium iodide stained UACC 903 and 1205 Lu cells"}, "PI3K/Akt pathway": {"system": "PI3K/Akt pathway", "assay": "Western blot of pathway signaling, PI3K/Akt", "format": "cell-based, human", "details": "3 to 6 µmol/L for 3 to 24 hours, UACC 903 and 1205 Lu", "procedure,_shortened": "(§3)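 1.5×10^6 melanoma cells plated in 100 mm dishes. After 48 h, treated with 3–6 µmol/L test compound for 3 to 24 h, then lysed in RIPA and immunoblotted with ECL detection; α-enolase as loading control. Probes: MAPK, phospho-Erk1/2 (Thr202/Tyr204) and total Erk1/2; PI3K/Akt, phospho-Akt (Ser473), total Akt, phospho-PRAS40 (Thr246), phospho-p70S6K (Thr389); STAT3, phospho-Stat3 (Tyr705), total Stat3.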"}, "MAPK pathway": {"system": "MAPK pathway", "assay": "Western blot of pathway signaling, MAPK", "format": "cell-based, human", "details": "3 to 6 µmol/L for 3 to 24 hours, UACC 903 and 1205 Lu", "procedure,_shortened": "as §3"}, "STAT3 pathway": {"system": "STAT3 pathway", "assay": "Western blot of pathway signaling, STAT3", "format": "cell-based, human", "details": "UACC 903 and 1205 Lu", "procedure,_shortened": "as §3"}, "[4]": {"system": "UACC 903 xenografted melanoma tumors", "assay": "Xenograft tumor growth, UACC 903", "format": "in vivo, Athymic Nude-Foxn1nu mice", "details": "UACC 903 xenograft, 5–7.5 mg/kg i.p. daily, versus DMSO vehicle control", "procedure,_shortened": "(§4)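 Female Athymic Nude-Foxn1nu mice, 3–4 weeks old, injected s.c. above both rib cages with 1×10^6 UACC 903 or 1205 Lu cells in 0.2 mL DMEM with 10% FBS and 1% Glutamax. At day 6, with 50–75 mm3 tumors, mice randomized (5 mice/group, 2 tumors/mouse). Dosed i.p. daily for 3–4 weeks with DMSO vehicle or […] test compound, depending on cell line. Tumor size and body weight measured every 2 days.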"}, "[5]": {"system": "1205 Lu xenografted melanoma tumors", "assay": "Xenograft tumor growth, 1205 Lu", "format": "in vivo, Athymic Nude-Foxn1nu mice", "details": "1205 Lu xenograft, 5–7.5 mg/kg i.p. daily, versus DMSO vehicle control", "procedure,_shortened": "as §4"}, "[6]": {"system": "preexisting xenografted melanoma tumors", "assay": "Xenograft tumor growth and body weight, UACC 903 or 1205 Lu", "format": "in vivo, Athymic Nude-Foxn1nu mice", "procedure,_shortened": "as §4"}, "Toxicity assessment": {"assay": "Toxicity assessment", "format": "in vivo", "details": "Swiss Webster mice; for blood markers of major organ function (ALP, ALT, AST, CK, CREA, GLU): 10 mg/kg i.p. daily", "procedure,_shortened": "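Swiss Webster mice (n=5) given 5 or 10 mg/kg test compound i.p. daily for 22 days and weighed daily. At termination, blood taken by cardiac puncture into lithium heparin serum separator tubes for ALP, ALT, AST, CK, creatinine and glucose. On day 22 liver, spleen, kidney, intestine, lung and heart were formalin-fixed, paraffin-embedded, H&E stained and examined microscopically.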"}, "UACC 903 tumors": {"system": "UACC 903 tumors", "assay": "Size and time matched tumors, Ki-67 immunohistochemistry", "format": "in vivo, nude mice", "details": "day 11, UACC 903 tumors, 7.5 mg/kg i.p. daily from day 6", "procedure,_shortened": "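Nude mice injected s.c. with 2.5×10^6 UACC 903 cells. From day 6, dosed i.p. daily to day 15 with DMSO vehicle or 7.5 mg/kg test compound. Size- and time-matched tumors harvested at days 11, 13 and 15 and immunostained with mouse anti-human Ki-67. Positive cells scored as % of total cells, ≥6 tumors, 4–6 fields each.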"}, "pAkt (Ser473)": {"system": "pAkt (Ser473)", "assay": "Western blot of size and time matched tumor lysates, pAkt", "format": "in vivo, nude mice", "details": "days 11, 13 and 15, 7.5 mg/kg i.p. daily from day 6, versus DMSO", "procedure,_shortened": "(§5)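 Same size- and time-matched UACC 903 s.c. tumors in nude mice: 7.5 mg/kg test compound or DMSO vehicle given i.p. daily from day 6. Lysates from tumors harvested at days 11, 13 and 15 immunoblotted for pAkt (Ser473) or pStat3 (Tyr705), compared with vehicle-treated tumors.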"}, "pStat3 (Tyr705)": {"system": "pStat3 (Tyr705)", "assay": "Western blot of size and time matched tumor lysates, pStat3", "format": "in vivo, nude mice", "details": "days 11, 13 and 15, 7.5 mg/kg i.p. daily from day 6, versus DMSO", "procedure,_shortened": "as §5"}, "cannabinoid receptor CB1": {"system": "cannabinoid receptor CB1", "details": "cited from earlier work"}, "G-protein activity": {"system": "G-protein activity", "details": "cited from earlier work"}}, "note": "“Also recorded” adds a separate entry of the source.", "data": [{"smiles": "CCCS(=O)(=O)Nc1ccc(F)c(C(=O)c2c[nH]c3ncc(-c4ccc(Cl)cc4)cc23)c1F", "note": "[Zelboraf]", "values": [{"measurement": "progression-free survival", "setting": "[1]", "result": 6.2, "unit": "months"}, {"measurement": "partial or complete anti-tumor response rate", "setting": "[1]; patients having mutant V600EB-Raf, first 2-month treatment cycle", "result": "approximately 80%"}]}, {"smiles": "CC(C)c1ccc2c(c1)CC[C@H]1[C@](C)(CN)CCC[C@]21C", "note": "[leelamine, Dehydroabietylamine]", "values": [{"measurement": "IC50", "setting": "MDA-MB-231", "result": "5.82 ± 0.87", "unit": "µM"}, {"measurement": "IC50", "setting": "MCF-7", "result": "7.12 ± 1.3", "unit": "µM"}, {"measurement": "IC50", "setting": "A-549", "result": "8.81 ± 0.82", "unit": "µM"}, {"measurement": "IC50", "setting": "LNCap", "result": "10.9 ± 0.23", "unit": "µM"}, {"measurement": "IC50", "setting": "PC-3", "result": "5.41 ± 2.6", "unit": "µM"}, {"measurement": "IC50", "setting": "HT-1080", "result": "4.01 ± 0.27", "unit": "µM"}, {"measurement": "IC50", "setting": "MiA PaCa-2", "result": "4.69 ± 0.37", "unit": "µM"}, {"measurement": "IC50", "setting": "HCT-116", "result": "4.8 ± 0.5", "unit": "µM"}, {"measurement": "IC50", "setting": "HT-29", "result": "5.95 ± 1.23", "unit": "µM"}, {"measurement": "IC50", "setting": "SW-480", "result": "1.55 ± 0.33", "unit": "µM"}, {"measurement": "fold more effective at inhibiting cultured melanoma cell survival than normal cells", "setting": "melanoma cells; melanoma cells versus normal cells, average", "result": 4.5, "unit": "fold"}, {"measurement": "IC50", "setting": "melanoma cells; read-out: average IC50, cultured melanoma cells, average over melanoma cells", "result": 2, "unit": "µM"}, {"measurement": "IC50", "setting": "normal cells", "result": 9.3, "unit": "µM"}, {"measurement": "decrease in cell viability", "setting": "UACC 903 melanoma cells", "result": "approximately 95%"}, {"measurement": "increase in apoptosis", "setting": "[2]", "result": 600, "unit": "%"}, {"measurement": "cell cycle distribution", "setting": "[3]", "result": "increase in the sub-G0/G1 and G0/G1 cell populations, with a corresponding decrease in the S-phase population"}, {"measurement": "signaling through PI3K pathway", "setting": "PI3K/Akt pathway", "result": "Decreased signaling"}, {"measurement": "signaling through MAPK pathway", "setting": "MAPK pathway", "result": "Decreased signaling"}, {"measurement": "signaling through STAT3 pathway", "setting": "STAT3 pathway; 3 to 6 µmol/L for 3 to 24 hours", "result": "Decreased signaling"}, {"measurement": "time from which inhibition of STAT3 pathway occurred", "setting": "STAT3 pathway; 3 to 6 µmol/L", "result": "≥ 12", "unit": "h"}, {"measurement": "reduction of tumor volume", "setting": "[4]", "result": 61, "unit": "%"}, {"measurement": "reduction of tumor volume", "setting": "[5]", "result": 57, "unit": "%"}, {"measurement": "inhibition of growth of preexisting xenografted melanoma tumors, average", "setting": "[6]; average of UACC 903 and 1205 Lu xenografts, i.p. daily for 3 to 4 weeks", "result": 60, "unit": "%"}, {"measurement": "animal body weight", "setting": "[6]; xenograft-bearing nude mice, leelamine i.p. daily versus DMSO control", "result": "no significant differences"}, {"measurement": "blood markers of major organ function (ALP, ALT, AST, CK, CREA, GLU)", "setting": "Toxicity assessment; after 22 days, 10 mg/kg", "result": "No significant differences; also recorded: negligible toxicity"}, {"measurement": "blood markers of major organ function (ALP, ALT, AST, CK, CREA, GLU)", "setting": "Toxicity assessment; after 22 days, listed as Leelamine, 10 mg/kg", "result": "without affecting"}, {"measurement": "histological examination of H&E stained vital organ sections (cellular morphology or overall structure)", "setting": "Toxicity assessment; 10 mg/kg, after 22 days, liver, spleen, kidney, intestine, lung, heart, 10 mg/kg", "result": "no change; also recorded: no differences"}, {"measurement": "body weights", "setting": "Toxicity assessment; 5 or 10 mg/kg i.p. daily, 22 days", "result": "No significant difference"}, {"measurement": "reduction in proliferating cells (Ki-67)", "setting": "UACC 903 tumors", "result": 50, "unit": "%"}, {"measurement": "active pAkt (Ser473) in tumor lysates", "setting": "pAkt (Ser473)", "result": "decreased; also recorded: inhibition"}, {"measurement": "pStat3 (Tyr705) in tumor lysates", "setting": "pStat3 (Tyr705)", "result": "decreased; also recorded: inhibition"}, {"measurement": "binding to the cannabinoid receptor CB1", "setting": "cannabinoid receptor CB1", "result": "weakly binding"}, {"measurement": "stimulation of G-protein activity", "setting": "G-protein activity", "result": "not stimulating"}]}]}
